# From article PMC6263940 (Nature chemical biology, 2018)
# Tests used:
# mouse PLA2G6 = target: T1, mouse PLA2G6 (Mus musculus, UniProt P97819); assay: Competitive gel ABPP; assay type: biochemical; details: membrane lysate 1 mg/mL of transfected HEK293T cells, FP-Rh
# T1 sequence (P97819 1-807): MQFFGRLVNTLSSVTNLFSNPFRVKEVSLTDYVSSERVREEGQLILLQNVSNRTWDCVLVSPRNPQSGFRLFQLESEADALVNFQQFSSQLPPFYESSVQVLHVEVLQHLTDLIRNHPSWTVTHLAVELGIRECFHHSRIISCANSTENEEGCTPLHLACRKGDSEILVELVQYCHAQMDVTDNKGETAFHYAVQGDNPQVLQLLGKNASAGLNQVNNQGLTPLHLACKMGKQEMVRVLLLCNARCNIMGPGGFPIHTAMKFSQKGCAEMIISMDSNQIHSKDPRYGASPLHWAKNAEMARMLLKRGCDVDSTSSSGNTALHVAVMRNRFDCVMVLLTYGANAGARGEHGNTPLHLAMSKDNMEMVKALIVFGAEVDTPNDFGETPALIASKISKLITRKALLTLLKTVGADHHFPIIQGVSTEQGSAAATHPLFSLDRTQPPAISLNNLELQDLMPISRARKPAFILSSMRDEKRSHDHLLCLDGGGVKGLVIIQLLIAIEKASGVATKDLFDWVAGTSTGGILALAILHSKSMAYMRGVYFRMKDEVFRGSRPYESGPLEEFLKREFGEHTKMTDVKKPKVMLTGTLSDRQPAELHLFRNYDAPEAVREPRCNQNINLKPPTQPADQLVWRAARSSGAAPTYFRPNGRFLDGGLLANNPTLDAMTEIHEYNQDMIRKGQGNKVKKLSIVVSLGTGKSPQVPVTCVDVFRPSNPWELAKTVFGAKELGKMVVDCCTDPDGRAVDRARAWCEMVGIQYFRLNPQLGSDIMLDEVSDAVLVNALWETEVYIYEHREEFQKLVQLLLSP
# Procedure, shortened: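 HEK293T cells transiently transfected with mouse PLA2G6 cDNA (pCMV-SPORT6); membrane lysate (1 mg/mL) prepared. Lysate pre-exposed to test compound, then labelled with FP-Rh (1 μM final, 45 min, 37 °C). Gel band intensity compared with a control-treated sample.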
# ABHD12 [1] = target: T2, ABHD12 (Homo sapiens, UniProt Q8N2K0); assay type: cell-based
# T2 sequence (Q8N2K0 1-398): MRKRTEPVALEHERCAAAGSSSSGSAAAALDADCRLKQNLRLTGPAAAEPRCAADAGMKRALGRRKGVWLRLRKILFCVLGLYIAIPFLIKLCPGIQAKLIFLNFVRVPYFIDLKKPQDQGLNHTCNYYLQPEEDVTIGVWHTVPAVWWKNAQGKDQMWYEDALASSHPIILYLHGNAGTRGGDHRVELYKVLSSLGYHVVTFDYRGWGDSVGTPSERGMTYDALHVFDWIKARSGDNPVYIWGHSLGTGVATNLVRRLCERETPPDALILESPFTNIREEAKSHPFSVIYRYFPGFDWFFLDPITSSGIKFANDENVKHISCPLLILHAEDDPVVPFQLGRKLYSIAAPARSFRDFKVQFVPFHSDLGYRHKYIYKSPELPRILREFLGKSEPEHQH
# Procedure, shortened: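 THP-1 cells (6 million in 10 mL) given test compound (1–1000 nM) or DMSO for 4 h at 37 °C, 5% CO₂, then washed twice in ice-cold DPBS. Membrane proteome incubated with 17:1 lyso-PS (100 μM final), 20 min, 37 °C. Readout is the LC-MS 17:1 FFA/15:0 FFA ratio minus the JJH350 (10 μM)-treated membrane background. IC50 fitted as log(inhibitor) vs normalized response.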
# [2] = target: T3, serine hydrolases in THP-1 cells (Homo sapiens, UniProt P08910); assay: ABPP-SILAC; assay type: cell-based
# T3 sequence (P08910 1-425): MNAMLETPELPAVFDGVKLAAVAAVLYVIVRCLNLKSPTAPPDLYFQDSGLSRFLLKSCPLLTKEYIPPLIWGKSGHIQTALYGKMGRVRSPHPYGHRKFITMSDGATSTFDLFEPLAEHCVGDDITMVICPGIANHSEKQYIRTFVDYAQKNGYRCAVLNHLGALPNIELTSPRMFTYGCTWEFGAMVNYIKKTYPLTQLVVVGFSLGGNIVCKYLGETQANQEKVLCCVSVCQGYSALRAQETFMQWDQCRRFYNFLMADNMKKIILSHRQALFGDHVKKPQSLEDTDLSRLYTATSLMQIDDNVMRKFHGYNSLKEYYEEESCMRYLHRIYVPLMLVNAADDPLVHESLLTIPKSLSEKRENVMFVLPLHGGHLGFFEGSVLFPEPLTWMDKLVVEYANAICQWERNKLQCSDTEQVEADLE
# [3] = system: serine hydrolases in THP-1 cells; assay: ABPP-SILAC; assay type: cell-based, human; details: 1 μM, 4 h, THP-1 cells
# ABHD12 [4] = target: T4, ABHD12 (Mus musculus, UniProt Q99LR1); assay: Ex vivo gel-based competitive ABPP; assay type: in vivo
# T4 sequence (Q99LR1 1-398): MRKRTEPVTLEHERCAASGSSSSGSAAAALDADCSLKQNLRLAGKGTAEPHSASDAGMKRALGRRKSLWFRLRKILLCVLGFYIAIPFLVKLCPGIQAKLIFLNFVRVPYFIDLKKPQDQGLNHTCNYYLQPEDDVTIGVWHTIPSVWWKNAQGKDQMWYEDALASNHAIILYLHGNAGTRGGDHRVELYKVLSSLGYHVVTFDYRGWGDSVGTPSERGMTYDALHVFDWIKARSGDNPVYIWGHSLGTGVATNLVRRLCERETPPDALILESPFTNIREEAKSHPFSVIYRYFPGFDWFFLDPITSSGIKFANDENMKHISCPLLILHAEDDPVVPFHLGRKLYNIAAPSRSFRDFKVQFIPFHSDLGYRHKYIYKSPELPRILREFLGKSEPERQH
smiles,measurement,setting,value
"FC(F)(F)Oc1ccc(Oc2ccnc(N3CCC(NC(=S)Nc4cccnc4)CC3)c2Cl)c(Cl)c1 [DO264, N-3-pyridyl-N’-(1-[3-chloro-4-{2-chloro-4-(trifluoromethoxy)phenoxy}pyridine-2-yl]piperidin-4-yl)thiourea]",inhibition of recombinantly expressed PLA2G6,mouse PLA2G6,nor did the compound inhibit
same,IC50,ABHD12 [1],26 nM
same,inhibition of human ABHD2 in situ,[2],did not inhibit
same,effect on activity of other serine hydrolases,[3],without affecting the activity of other serine hydrolases
same,brain ABHD12 activity at 48 h post-dosing,"ABHD12 [4]; 30 mg/kg, i.p.",partial recovery
same,time post-treatment over which inhibition of brain ABHD12 activity was observed,"ABHD12 [4]; 30 mg/kg, i.p.",4 to 24 h
same,"brain ABHD12 activity, ex vivo analysis with JJH350 probe","ABHD12 [4]; C57BL/6 mice, 30 and 60 mg/kg, i.p. (4 h or 24 h) or p.o. (4 h)",complete inhibition
same,inhibition of ABHD12 in peripheral tissues of mice,"ABHD12 [4]; i.p., 30 mg/kg, 4 h, FP-Rh and JJH350 probes",selectively inhibited
